In PMC11951523 (Genome Biology, 2025):
Read-outs that look alike come from different tables or passages of the source.

How the values were obtained:
SauCas9 [1] = target: T1, SauCas9 (Staphylococcus aureus, UniProt J7RUA5); assay: In vitro purified enzyme activity assay for SauCas9; assay type: biochemical; settings: Sau Cas9
T1 sequence (J7RUA5 1-1053): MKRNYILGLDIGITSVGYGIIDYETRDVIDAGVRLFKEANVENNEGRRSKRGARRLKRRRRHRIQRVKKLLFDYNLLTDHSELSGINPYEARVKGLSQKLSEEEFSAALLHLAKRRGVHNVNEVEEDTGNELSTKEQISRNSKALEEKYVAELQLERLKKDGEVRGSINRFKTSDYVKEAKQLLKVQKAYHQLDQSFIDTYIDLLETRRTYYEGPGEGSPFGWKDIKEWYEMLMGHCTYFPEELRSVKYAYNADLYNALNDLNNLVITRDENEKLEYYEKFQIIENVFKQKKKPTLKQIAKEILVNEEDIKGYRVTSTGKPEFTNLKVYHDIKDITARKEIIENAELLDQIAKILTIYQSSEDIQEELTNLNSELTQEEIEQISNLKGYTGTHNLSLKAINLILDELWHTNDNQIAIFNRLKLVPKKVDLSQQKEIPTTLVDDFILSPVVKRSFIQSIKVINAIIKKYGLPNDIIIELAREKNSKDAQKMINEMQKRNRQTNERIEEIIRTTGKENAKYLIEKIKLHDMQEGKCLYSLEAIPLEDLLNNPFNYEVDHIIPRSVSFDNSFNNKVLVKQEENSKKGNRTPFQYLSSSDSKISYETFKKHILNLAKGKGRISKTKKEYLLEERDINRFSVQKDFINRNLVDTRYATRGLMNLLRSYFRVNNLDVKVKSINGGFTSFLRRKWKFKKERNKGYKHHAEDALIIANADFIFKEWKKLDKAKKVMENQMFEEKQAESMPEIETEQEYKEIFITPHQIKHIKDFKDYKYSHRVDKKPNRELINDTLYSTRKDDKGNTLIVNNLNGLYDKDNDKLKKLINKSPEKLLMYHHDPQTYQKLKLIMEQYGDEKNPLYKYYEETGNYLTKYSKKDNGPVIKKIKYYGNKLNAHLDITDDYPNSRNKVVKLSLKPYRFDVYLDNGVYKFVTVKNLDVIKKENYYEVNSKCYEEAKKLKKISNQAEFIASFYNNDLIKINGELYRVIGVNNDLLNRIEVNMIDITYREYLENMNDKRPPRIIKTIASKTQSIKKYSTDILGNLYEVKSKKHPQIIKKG

SpyCas9 [2] = settings: read-out: IC50 in the in vitro DNA cleavage assay; cited from earlier work
SpyCas9 [3] = target: T2, SpyCas9 (Streptococcus pyogenes serotype M1, UniProt Q99ZW2); assay: biochemical; settings: Spy Cas9
SpyCas9 [4] = target: T2, SpyCas9; assay: Two-plasmid-based bacterial survival assay; assay type: cell-based; settings: read-out: IC50, bacteria-based assay, Spy Cas9, bacterial survival assay using pCas and pTarget-sgSSEA plasmids, E. coli MG1655
Procedure, shortened: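 E. coli MG1655 competent cells carrying pCas (SpyCas9) electroporated with pTarget-sgSSEA, or the pT-sgControl plasmid as reference. Test compound added to the electroporated bacteria for 1.5 h at 32 °C, then plated on LB with kanamycin and spectinomycin and incubated overnight. Colonies counted and expressed as a percentage of the compound-treated sgControl strain at the same concentration (100%).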

SpyCas9 [5] = target: T2, SpyCas9; assay: GFP-disruption assay in HEK293FT cells; assay type: cell-based; settings: read-out: IC50, cell-based assay; Spy Cas9; GFP-disruption assay, PX459-SpyCas9 and pGL3-sgGFP plasmids, HEK293FT cells
SpyCas9 [6] = target: T2, SpyCas9; assay type: cell-based; settings: read-out: IC50, cell-based assay; Spy Cas9; TIDE analysis, editing efficiency for COSMC or EMX1 loci in HEK293FT cells
Procedure, shortened: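 HEK293FT cells, ~2 × 10^5 per well, were seeded 1 day before transfection (Lipofectamine 3000) with 1 μg PX459-SpyCas9-sgCOSMC, -sgEMX1 or -sgControl. Test compound was added 0 or 6 h post-transfection, and cells were kept 24 h at 37 °C, then selected with 2.5 μg/ml puromycin for 36–48 h. Target loci were PCR-amplified, Sanger-sequenced and scored by TIDE.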

SauCas9 [7] = target: T1, SauCas9; assay: SauCas9-mediated genome editing of COSMC in HEK293FT cells, TIDE analysis; assay type: cell-based; settings: read-out: IC50, cell-based assay; Sau Cas9; TIDE analysis, editing efficiency for COSMC in HEK293FT cells
Procedure, shortened: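 HEK293FT wt cells were co-transfected (Lipofectamine 3000) with 1 μg miniCMV-SaCas9 and 1 μg pGL3 carrying sgCOSMC-Sau or sgControl. Test compound was added right after transfection for 24 h, followed by 2.5 μg/ml puromycin selection. The COSMC locus was PCR-amplified (40 cycles), Sanger-sequenced, and editing efficiency was obtained by TIDE analysis.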

BE4 base editor = BE4 base editor (Streptococcus pyogenes, UniProt Q99ZW2, D10A); assay: BE4-mediated base editing of EMX1 in HEK293FT cells, EditR analysis; assay type: cell-based; settings: read-out: IC50, cell-based assay; BE4 base editing efficiency for EMX1 loci, HEK293FT cells
FnoCas12a = FnoCas12a (Francisella tularensis subsp. novicida, UniProt A0Q7Q2); assay type: biochemical
LbaCas12a = LbaCas12a activity assay; assay type: biochemical, Lachnospiraceae bacterium; settings: for effect on the activity of LbaCas12a: complete inhibition refers to 50 μM or above
[8] = system: EcoRI or KpnI endonuclease; assay: EcoRI or KpnI endonuclease activity assay with 2.5 kb linear DNA; assay type: biochemical
[9] = system: SpyCas9-mediated genome editing of PCSK9; assay: SpyCas9-mediated anti-PCSK9 mouse model by hydrodynamic injection; assay type: in vivo, BALB/c mice
Procedure, shortened: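 On days 1, 4 and 7, 90 μg PX459-SpyCas9-sgPCSK9 or -sgControl in 2 ml saline was injected hydrodynamically into the tail vein over 5–8 s. Orbital blood (~100 μl) was taken days 2, 5 and 8, and heparin plasma (20 μl) was assayed by PCSK9 ELISA.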

E. coli MG1655 = assay: Toxicity to bacteria in the two-plasmid-based bacterial survival assay; assay type: cell-based; settings: MG1655, bacterial survival assay
Procedure, shortened: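 MG1655 pCas-competent cells were electroporated with pT-sgControl. Test compound was added to 700 μl LB immediately afterwards and incubated 1.5 h at 32 °C, then plated on LB agar with kanamycin and spectinomycin (100 μg/ml each). Colonies were counted after overnight incubation; biological replicates n = 3.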

[10] = in humans; cited from earlier work
SpyCas9 [11] = target: T2, SpyCas9; assay: Surface plasmon resonance assay; assay type: binding
Procedure, shortened: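 His-tagged SpyCas9, Ni–NTA purified and imidazole-eluted, amine-coupled to a CM5 chip at 100 μg/ml. Test compounds were diluted in 1× PBST to a series of concentrations and injected at 30 μl/min, with 120 s association and 120 s dissociation. Equilibrium KD was fitted from the response curves.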

[12] = read-out: IC50, in vitro purified enzyme assay, linear substrates (87 bp oligonucleotide)
[13] = read-out: IC50, in vitro purified enzyme assay, supercoil (circular) plasmid substrate

SMILES: Cc1ccc(S(=O)(=O)N2CC[C@@H]3[C@H](CO)Nc4ccc(-c5ccccc5F)cc4[C@@H]32)cc1 [BRD0539]
- IC50 (SauCas9 [1]; [12]): 10 to 20 µM
- IC50 (SauCas9 [1]; [13]): ~50 µM
- IC50 (SpyCas9 [2]): 22 µM

SMILES: CN[C@H]1C(=O)N[C@@H]2Cc3ccc(cc3)Oc3cc4cc(c3O[C@@H]3O[C@H](C(=O)O)[C@@H](O)[C@H](O)[C@H]3NC(=O)CCCCCCCCC(C)C)Oc3ccc(cc3Cl)[C@@H](O)[C@@H]3NC(=O)[C@H](NC(=O)[C@@H]4NC(=O)[C@@H](NC2=O)c2cc(cc(O)c2Cl)Oc2cc1ccc2O)c1ccc(O)c(c1)-c1c(O[C@H]2O[C@H](CO)[C@@H](O)[C@H](O)[C@@H]2O)cc(O)cc1[C@@H](C(=O)NCCCN(C)C)NC3=O [Dalbavancin]
- IC50 (SpyCas9 [3]; read-out: IC50, in vitro purified enzyme assay, linear substrates (87 bp oligonucleotide or 2.5 kb linear DNA)): ~5 µM
- IC50 (SpyCas9 [3]; read-out: IC50, in vitro purified enzyme assay, supercoil (circular) plasmid substrate pcDNA3.1/CT-GFP): 10 to 20 µM
- IC50 (SauCas9 [1]; [12]): ~25 µM
- IC50 (SauCas9 [1]; [13]): 12.5 to 25 µM
- IC50 (SpyCas9 [4]): 12.5 to 25 µM
- IC50 (SpyCas9 [4]; listed as dalbavancin): ~12.5 µM
- IC50 (SpyCas9 [5]): ~10 µM
- IC50 (SpyCas9 [6]): ~10 µM
- IC50 (SauCas9 [7]): ~10 µM
- IC50 (BE4 base editor): 10 to 20 µM
- effect on the activity of FnoCas12a (FnoCas12a): inactive to or weakly inhibited
- effect on the activity of LbaCas12a (LbaCas12a): inactive to or weakly inhibited
- selectivity for Cas9 over other endonucleases EcoRI and KpnI [8]: more than 10 folds
- effect on the basal level of PCSK9 in vehicle-treated (sgControl) mice ([9]; 160 mg/kg): did not interfere
- preventive effect on loss of plasma PCSK9 ([9]; high doses of 80 or 160 mg/kg, 2nd or 3rd treatment cycle): strong preventive effects
- toxicity to E. coli (E. coli MG1655): did not appear to be much toxic
- elimination half-time (t1/2 value) [10]: ~ 1 week
- site of metabolism / elimination [10]: largely eliminated in the kidney

SMILES: CCCCC(CC)COC(=O)CC(C(=O)OCC(CC)CCCC)S(=O)(=O)O (stereo not shown) [Docusate]
- IC50 (SpyCas9 [3]; IC50, in vitro purified enzyme assay, linear substrates (87 bp oligonucleotide or 2.5 kb linear DNA)): 20 to 50 µM
- IC50 (SpyCas9 [3]; IC50, in vitro purified enzyme assay, supercoil (circular) plasmid substrate pcDNA3.1/CT-GFP): 10 to 20 µM
- IC50 (SauCas9 [1]; IC50, in vitro purified enzyme assay, linear substrates (87 bp oligonucleotide)): 12.5 to 25 µM
- IC50 (SauCas9 [1]; IC50, in vitro purified enzyme assay, supercoil (circular) plasmid substrate): 25 to 50 µM
- Kd (SpyCas9 [11]): 12.8 to 56.4 µM
- effect on the activity of FnoCas12a (FnoCas12a): completely inhibit
- selectivity of inhibition between SpyCas9 (Type II-A) and FnoCas12a (Type V) (FnoCas12a): less than 5 folds
- selectivity of inhibition between SpyCas9 (Type II-A) and LbaCas12a (Type V) (LbaCas12a): less than 5 folds
- effect on the activity of LbaCas12a (LbaCas12a): completely inhibit
- selectivity for Cas9 over other endonucleases EcoRI and KpnI [8]: ~ 5 folds
